Compound activity as filed in PubChem BioAssay.
Only some compounds are listed: those with a hit (about 2.3% of all), similar ones and a draw of the others.
DSG3 Ab inh = inhibitors of pemphigus antibody binding to human desmoglein-3 | P32926 | binding (percent of control), % at 10 µM | DSG3-coupled beads, scFv-anti-DSG3-GFP binding, flow cytometry; hits give low values | actives 0.48% (n = 310,000);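 active means binding more than 3 SD below its plate's average and above zero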;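 further: hits lower antibody fragment binding to DSG3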
CHT block = inhibits the human high affinity choline transporter | actives 0.86% (n = 310,000) | AID 488975 | CHT-expressing cells, membrane potential dye, choline response; hits give low values | Q9GZV3 | B-score at 10 µM;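 active means B-score over 3 SD under the library average, and starting fluorescence ratio not unusually high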;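 further: choline stimulus applied at its EC90 after an EC20 pre-addition; B-score computed on integrated fluorescence ratio after choline addition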
CHT allo act = human CHT allosteric activation. Q9GZV3. CHT-expressing cells, membrane potential dye, choline EC20; hits give high values; LV-AA mutant CHT in HEK293 cells. B-score at 10 µM. actives 0.49% (n = 310,000). AID 488977;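 active means initial fluorescence not abnormally high and integrated response B-score, plate-corrected, over 3 SD above library mean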
pCIP destab = compounds decreasing mouse p/CIP protein stability; decrease of EGFP signal, % at 10 µM; Q05BA5; AID 1984; actives 0.01% (n = 290,000); F442A p/CIP-EGFP cells, EGFP fluorescence, 16 h;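 active means EGFP signal decrease of at least 30% at 10 µM or well 3 SD below plate mean, unless failing retest; inactive means the rest, including hits failing retest or dose response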
GPR7 antag = human neuropeptides B/W receptor 1 antagonism; P48145; GPR7-expressing cells, fluorescence antagonist assay; actives 1.1% (n = 290,000); inhibition, % at 4.4 µM; in the data active means inhibition above about 16%, passing the limit was not always enough;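 further: cells stimulated with the agonist NPW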
Target sequence (P48145 whole entry, looked up): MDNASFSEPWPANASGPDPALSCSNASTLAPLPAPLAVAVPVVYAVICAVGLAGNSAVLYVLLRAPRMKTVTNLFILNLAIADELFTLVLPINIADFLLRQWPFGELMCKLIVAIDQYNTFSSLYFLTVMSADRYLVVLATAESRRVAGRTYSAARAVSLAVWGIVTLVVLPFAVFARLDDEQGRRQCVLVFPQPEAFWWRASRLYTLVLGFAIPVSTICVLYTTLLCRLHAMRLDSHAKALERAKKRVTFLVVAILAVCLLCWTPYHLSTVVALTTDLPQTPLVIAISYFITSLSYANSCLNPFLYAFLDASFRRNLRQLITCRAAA
T cell modulator = T cell immune modulators affecting CD8 T cell-vesicle binding; 2C CD8+ T cell-vesicle binding, flow cytometry; hits give low values; actives 0.068% (n = 330,000); response (vesicle binding), % at 7 µM;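 active means response, share of CD8 T cells binding vesicles, and their 90th percentile fluorescence all below set limits, cut at about 80% in these data, passing the limit was not always enough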;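 further: values below 100% mean blocked vesicle binding to the CD8+ T cells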
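Incubation: binding step 1.5 h, 37 °C, antibody labelling 20 min, ice; system: murine 2C transgenic CD8+ T lymphocytes; technique: cytometric PE anti-B7-1 and Alexa647 anti-CD8 signals after 1% paraformaldehyde fixation; also added: QL9-charged Drosophila Ld/ICAM-1/B7-1 vesicles; control set: naked versus QL9-loaded vesicles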
CHT activ conf = confirmation of human choline transporter (CHT) activators | shares compounds with CHT allo act | CHT-expressing cells, membrane potential dye fluorescence (FDSS); % of choline EC20–EC90 response window; HEK293 expressing CHT LV-AA mutant; choline added at its EC20 | activation, % at 10 µM | actives 91% (n = 2,500);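 active means primary screen active, with duplicate mean activation above negative control mean plus 3 SD, cut at about 11% in these data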
HEK293 MP dye = CHT activator counter-screen hit in parental HEK293 cells. membrane potential dye fluorescence (FDSS); measured after EC20 choline addition. actives 62% (n = 2,500). ratio readout change at 10 µM, hits read low. shares compounds with CHT allo act;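 active means duplicate-averaged ratio beyond 3 SD from buffer wells, up or down, though filed actives are nearly all decreases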
Large screens that a line does not name were inactive (follow-up assays come after a bar, where shown).

O=C(NCc1ccco1)c1ccc2c(c1)S(=O)(=O)c1ccccc1C2=O	CHT allo act 8.59 (no result: pCIP destab, GPR7 antag) | CHT activ conf 29.8 | HEK293 MP dye inactive
O=C(CCN1C(=O)/C(=C\c2ccccc2)SC1=S)N1CCOCC1	none (no result: DSG3 Ab inh)
COc1ccc(N2CCN(C(c3cc(OC)ccc3OC)c3nnnn3Cc3ccco3)CC2)cc1 (centres undefined)	CHT allo act 7.4 | CHT activ conf 21 | HEK293 MP dye inactive
COc1cc(N)c(C(O)c2nccc3cc(OC)c(OC)cc23)cc1OC (centres undefined)	none | CHT activ conf 70 | HEK293 MP dye -51
O=C(CCCN1CCC(O)(c2ccc(Br)cc2)CC1)c1ccc(F)cc1	none (no result: pCIP destab, GPR7 antag) | CHT activ conf 60 | HEK293 MP dye inactive
Cc1cccc(NC(=O)C2=C(O)c3ccccc3N(C)S2(=O)=O)c1	none | CHT activ conf inactive | HEK293 MP dye -28
Cn1cccc1C(=O)NCC(c1ccco1)N1CCCCC1 (centres undefined)	none (no result: pCIP destab, GPR7 antag)
Cc1nc2c(C)[n+](CC(=O)c3ccccc3)ccc2n1C	none | CHT activ conf 44 | HEK293 MP dye -38
CN1CCN(C=Nc2nc3ccccc3nc2N2CCCC2)CC1	CHT allo act 6.68 | CHT activ conf 25.5 | HEK293 MP dye -51.9
CC1(C)CC2CC(C)(CN2/C=N/c2sc3c(c2C#N)CC(C)(C)NC3(C)C)C1 (centres undefined)	CHT allo act 8.05 | CHT activ conf 35.4 | HEK293 MP dye inactive
CCn1cc(C(=O)N2CCCC2)c(=O)c2cc(S(=O)(=O)N3CC(C)CC(C)C3)ccc21 (centres undefined)	none
COc1ccc2c(c1)c(C(=O)CN1CCOCC1)c(C)n2C	none | CHT activ conf 38 | HEK293 MP dye -37
Cc1cc(NCCCN2CCOCC2)n2ncc(-c3ccccc3)c2n1	none
COc1ccc(-c2csc(N(CCCN(C)C)C(=O)c3ccccc3F)n2)cc1	none
O=C1NC[C@H](c2ccccc2)OC(=O)[C@H](Cc2ccc(F)cc2)C/C=C\C[C@H]1CC(=O)N(CCO)Cc1ccccc1	none (no result: CHT block, CHT allo act, pCIP destab, GPR7 antag)
O=C(c1ccco1)N1CCN(S(=O)(=O)c2ccc(S(=O)(=O)NC3CCCC3)cc2)CC1	none
O=C(O)c1cn(-c2ccc(F)cc2)c2cc(Cl)c(F)cc2c1=O	none
Cc1ccc(-c2[nH]c3ccccc3c2SCCN)cc1	none
c1ccc(CNc2nc(N3CCN(Cc4ccccc4)CC3)nc3ccccc23)cc1	none
CC1=C(C(=O)N(C)C)CC(CC(=O)NCc2cccs2)C(=O)N1CCC1=CCCCC1 (centres undefined)	none (no result: CHT block, CHT allo act, pCIP destab, GPR7 antag, T cell modulator)
CCN1CCc2nc(NC(=O)C(c3ccccc3)c3ccccc3)sc2C1	none | CHT activ conf 17.2 | HEK293 MP dye inactive
CC(=O)Nc1ccc(C(=O)Nc2ccc(S(=O)(=O)NCC3CCCO3)cc2)cc1 (centres undefined)	none
Cc1c(CCOC(=O)CC23CC4CC(CC(C4)C2)C3)sc[n+]1CC(=O)c1ccc(Br)cc1	none | CHT activ conf 27.6 | HEK293 MP dye -25.3
C[C@H]1CN([C@@H](C)CO)C(=O)c2cc(-c3cccc(C#N)c3)cnc2O[C@H]1CN(C)C(=O)c1ccccn1	none (no result: CHT block, CHT allo act, pCIP destab, GPR7 antag, T cell modulator)
CCOc1ccccc1CNC(=O)C1CCN(S(=O)(=O)N2CCC(C)CC2)CC1	none (no result: CHT block, CHT allo act, pCIP destab, GPR7 antag, T cell modulator)
CCOc1cc(CNCCO)cc(Br)c1OCc1ccccc1	none
CC(C)CN1CCN(Cc2cc(F)ccc2-n2cccn2)CC1CCO (centres undefined)	none | CHT activ conf inactive | HEK293 MP dye inactive
COCCCNCCCCOc1ccc(Br)cc1Cl	none
COc1cc(N)c2ncccc2c1Cl	none (no result: CHT block, CHT allo act, pCIP destab, GPR7 antag, T cell modulator)
CCn1c(C)c(C(C)=O)c(N2CCCC2)nc1=S	none | CHT activ conf inactive | HEK293 MP dye inactive
CCCCn1c(SCC(=O)N2CCCC2)nc2cc(S(N)(=O)=O)ccc21	none
Cc1ccc(S(=O)(=O)N2CCN(C(=O)CN3CCOCC3)C2c2ccccc2)cc1 (centres undefined)	CHT allo act 8.05 | CHT activ conf inactive | HEK293 MP dye inactive
CCN(CC)CCNC(=O)c1cc2c(-c3ccc(Cl)cc3)nn(C)c2s1	CHT allo act 9.89 | CHT activ conf 32.9 | HEK293 MP dye -20.9
CC(=O)Nc1ccc(N/C(N)=N/c2nc(C)cc(C)n2)cc1	none
O=C(Oc1cccc(C(=S)N2CCCCC2)c1)c1ccccc1	none
COc1ccc(-c2nc3cccc(C)n3c2NCc2ccco2)cc1OC	CHT allo act 7.55 | CHT activ conf 36.0 | HEK293 MP dye -42.3
O=C(OCC(=O)N(CCc1ccccc1)Cc1ccccc1)c1ccccc1O	CHT allo act 6.52 (no result: pCIP destab, GPR7 antag) | CHT activ conf 38.1 | HEK293 MP dye inactive
CCn1c2c(c(=N)c3c1CCC3)CCCC2	CHT allo act 9.3 | CHT activ conf 68 | HEK293 MP dye -65
CCc1cc(CC)c(/C=N/NC(N)=O)c(CC)c1	none
CCOC(=O)c1c(C)[nH]c(C(=O)NCCc2ccc(OC)c(OC)c2)c1C	none
COc1cc(OC)c2nc(C)c3c(c2c1)N(c1ccc(O)cc1)CC3	CHT allo act 6.4 | CHT activ conf 34 | HEK293 MP dye -42
COc1ccc(-n2c(-c3ccc(Cl)cc3)c[n+]3c2CCCCC3)cc1	CHT allo act 12 | CHT activ conf 44 | HEK293 MP dye inactive
Cc1cc(NCCCN2CCOCC2)n2nc(C)c(-c3ccc(F)cc3)c2n1	none | CHT activ conf 52 | HEK293 MP dye -65
CN(c1ccc(C(=O)NC2CC2)cc1)S(=O)(=O)c1ccccc1	none
Cn1nc(C(=O)NNC(=O)c2ccccc2Br)c2ccccc2c1=O	none (no result: CHT block, CHT allo act, pCIP destab, GPR7 antag, T cell modulator)
O=C(O)c1cnn(-c2nc(-c3ccc(F)cc3)cs2)c1C(F)(F)F	none
O=[N+]([O-])c1cc(Cl)cc(C2=NCCN2)c1	none | CHT activ conf 49.4 | HEK293 MP dye -54.9
COCCNC(=O)c1cccc(OC2CCN(Cc3ccc(C(=O)OC)cc3)CC2)c1	none
COc1c2occc2c(OC)c2c(=O)cc(C)oc12	none | CHT activ conf 34.3 | HEK293 MP dye -38.4
N#Cc1ccccc1Sc1ccccc1C(=O)NCC(c1ccco1)N1CCCCC1 (centres undefined)	none (no result: CHT block, CHT allo act, pCIP destab, GPR7 antag)
CCOC(=O)c1ccccc1NC(=O)COc1coc(CN2CCc3ccccc32)cc1=O	none (no result: pCIP destab, GPR7 antag) | CHT activ conf 26 | HEK293 MP dye inactive
CCOc1cc(CNCCSc2nnnn2C)cc(Br)c1OCc1ccccc1	CHT allo act 6.96 | CHT activ conf 14.6 | HEK293 MP dye inactive
Cn1c2ccc(F)cc2c2ncn(CCCN(CCO)CCO)c(=O)c21	none | CHT activ conf 50 | HEK293 MP dye -41
